Laboratory results published in ChEMBL document CHEMBL1150162, “Antimicrobial activities of naphthazarins from Arnebia euchroma” (2002).
≈ marks a conversion by molar mass, not a printed value. Calls of active or inactive are those of the source. No cut-off for these calls is given here.

Key:
Enterococcus faecalis [1] = assay: Antibacterial activity against Enterococcus faecalis after 24 hrs by broth microdilution method; assay type: functional
Summary of the method: (§1)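 2-fold serial dilutions of test agent in LB broth, DMSO under 5% final. Inoculum about 5 × 10^5 CFU/mL, confirmed by LB agar plating. Incubated 24 h at 35 °C in ambient air. MIC is the lowest concentration with no visible growth. Three repeats; oxacillin, vancomycin and chloramphenicol as positive controls.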

Enterococcus faecalis [2] = assay: Antibacterial activity against Enterococcus faecalis after 48 hrs by broth microdilution method; assay type: functional
Enterococcus faecium [3] = assay: Antibacterial activity against vancomycin-resistant Enterococcus faecium F935 expressing VanA after 24 hrs by broth microdilution method; assay type: functional; details: F935, 24 h; summary of the method: as §1
Enterococcus faecium [4] = assay: Antibacterial activity against vancomycin-resistant Enterococcus faecium F935 expressing VanA after 48 hrs by broth microdilution method; assay type: functional
Enterococcus faecalis [5] = assay: Antibacterial activity against vancomycin-resistant Enterococcus faecalis CKU-17 expressing VanB after 24 hrs by broth microdilution method; assay type: functional; details: CKU-17, 24 h; summary of the method: as §1
Enterococcus faecalis [6] = assay: Antibacterial activity against vancomycin-resistant Enterococcus faecalis CKU-17 expressing VanB after 48 hrs by broth microdilution method; assay type: functional
Escherichia coli = assay: Antibacterial activity against Escherichia coli up to 100 ug/mL after 24 hrs by broth microdilution method; assay type: functional, organism-based
Summary of the method: (§2)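 Broth microdilution with 2-fold serial dilutions in LB broth, compounds from DMSO stocks (DMSO below 5% final), inoculum about 5 × 10^5 CFU/mL. Incubated 24 h at 35 °C in ambient air. MIC is the lowest concentration with no visible growth. Experiments repeated three times.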

Pseudomonas aeruginosa = assay: Antibacterial activity against Pseudomonas aeruginosa up to 100 ug/mL after 24 hrs by broth microdilution method; assay type: functional, organism-based; summary of the method: as §2
Staphylococcus aureus [7] = assay: Ratio of MBC to MIC for Staphylococcus aureus; assay type: functional
Enterococcus faecalis [8] = assay: Ratio of MBC to MIC for Enterococcus faecalis; assay type: functional
Enterococcus faecium [9] = assay: Ratio of MBC to MIC for vancomycin-resistant Enterococcus faecium F935 expressing VanA; assay type: functional
HepG2 = assay: Cytotoxicity against human HepG2 cells after 48 hrs by MTT assay; assay type: functional; details: HepG2, 48 h, read-out: CD50 (the source's name)
Summary of the method: (§3)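 Cells seeded at 5 × 10^3 per well, grown 24 h, then given 2-fold dilutions of sample for 48 h. Medium replaced with serum-free medium, MTT added (5 mg/mL stock) for 2 h at 37 °C, formazan dissolved in DMSO, OD read at 550 nm. CD50 is the concentration giving 50% reduction in net cell increase. Quadruplicate, repeated at least twice.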

HeLa = assay: Cytotoxicity against human HeLa cells after 48 hrs by MTT assay; assay type: functional; details: read-out: CD50 (the source's name); summary of the method: as §3
OVCAR-3 = assay: Cytotoxicity against human OVCAR-3 cells after 48 hrs by MTT assay; assay type: functional; details: OVCAR-3, 48 h, read-out: CD50 (the source's name); summary of the method: as §3
Staphylococcus aureus [10] = assay: Antibacterial activity against Staphylococcus aureus after 24 hrs by broth microdilution method; assay type: functional
Summary of the method: as §1, with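 “in […]” for “in LB”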

Staphylococcus aureus [11] = assay: Antibacterial activity against Staphylococcus aureus after 48 hrs by broth microdilution method; assay type: functional
Staphylococcus aureus [12] = assay: Antibacterial activity against methicillin-resistant Staphylococcus aureus 8-8S after 24 hrs by broth microdilution method; assay type: functional
Summary of the method: as §1, with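 “in […]” for “in LB”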

Staphylococcus aureus [13] = assay: Antibacterial activity against methicillin-resistant Staphylococcus aureus 8-8S after 48 hrs by broth microdilution method; assay type: functional

CC(C)=CC[C@H](OC(=O)C=C(C)C)C1=CC(=O)c2c(O)ccc(O)c2C1=O
MIC (Enterococcus faecalis [1]): 3.13 µg/mL (≈ 8.45 µM) | MBC (Enterococcus faecalis [2]): 3.13 µg/mL (≈ 8.45 µM) | MIC (Enterococcus faecium [3]): 3.13 µg/mL (≈ 8.45 µM) | MBC (Enterococcus faecium [4]; F935, 48 h): 3.13 µg/mL (≈ 8.45 µM) | MIC (Enterococcus faecalis [5]): 3.13 µg/mL (≈ 8.45 µM) | MBC (Enterococcus faecalis [6]; CKU-17, 48 h): 3.13 µg/mL (≈ 8.45 µM) | Activity (Escherichia coli): inactive | Activity (Pseudomonas aeruginosa): inactive | Ratio (Staphylococcus aureus [7]): <=2 | Ratio (Enterococcus faecalis [8]): <=2 | Ratio (Enterococcus faecium [9]): <=2 | CC50 (HepG2): 2.6 µg/mL (≈ 7.02 µM) | CC50 (HeLa): 1.8 µg/mL (≈ 4.86 µM) | CC50 (OVCAR-3): 1.6 µg/mL (≈ 4.32 µM) | MIC (Staphylococcus aureus [10]): 1.56 µg/mL (≈ 4.21 µM) | MBC (Staphylococcus aureus [11]): 1.56 µg/mL (≈ 4.21 µM) | MIC (Staphylococcus aureus [12]): 1.56 µg/mL (≈ 4.21 µM) | MBC (Staphylococcus aureus [13]): 3.13 µg/mL (≈ 8.45 µM)

Cc1onc(-c2ccccc2)c1C(=O)N[C@@H]1C(=O)N2[C@@H]1SC(C)(C)[C@@H]2C(=O)O [OXACILLIN]
MIC (Enterococcus faecalis [1]): 25 µg/mL (≈ 62.3 µM) | MBC (Enterococcus faecalis [2]): 50 µg/mL (≈ 125 µM) | MIC (Enterococcus faecium [3]): > 100 µg/mL | MBC (Enterococcus faecium [4]): inactive | MIC (Enterococcus faecalis [5]): > 100 µg/mL | MBC (Enterococcus faecalis [6]): inactive | MIC (Staphylococcus aureus [10]): 0.39 µg/mL (≈ 0.971 µM) | MBC (Staphylococcus aureus [11]): 0.39 µg/mL (≈ 0.971 µM) | MIC (Staphylococcus aureus [12]): > 100 µg/mL | MBC (Staphylococcus aureus [13]): inactive

CC(C)=CC[C@H](OC(=O)/C=C/c1ccc2c(c1)OCO2)C1=CC(=O)c2c(O)ccc(O)c2C1=O
MIC (Enterococcus faecalis [1]): 100 µg/mL (≈ 216 µM) | MBC (Enterococcus faecalis [2]): > 100 µg/mL | MIC (Enterococcus faecium [3]): 50 µg/mL (≈ 108 µM) | MBC (Enterococcus faecium [4]; F935, 48 h): 50 µg/mL (≈ 108 µM) | MIC (Enterococcus faecalis [5]): 50 µg/mL (≈ 108 µM) | MBC (Enterococcus faecalis [6]; CKU-17, 48 h): 50 µg/mL (≈ 108 µM) | Activity (Escherichia coli): inactive | Activity (Pseudomonas aeruginosa): inactive | CC50 (HepG2): 2.1 µg/mL (≈ 4.54 µM) | CC50 (HeLa): 1.5 µg/mL (≈ 3.24 µM) | CC50 (OVCAR-3): 1 µg/mL (≈ 2.16 µM) | MIC (Staphylococcus aureus [10]): 50 µg/mL (≈ 108 µM) | MBC (Staphylococcus aureus [11]): 100 µg/mL (≈ 216 µM) | MIC (Staphylococcus aureus [12]): 50 µg/mL (≈ 108 µM) | MBC (Staphylococcus aureus [13]): 50 µg/mL (≈ 108 µM)

CC(C)=CC[C@H](OC(=O)C(C)C)C1=CC(=O)c2c(O)ccc(O)c2C1=O [ISOBUTYLALKANNIN]
MIC (Enterococcus faecalis [1]): 3.13 µg/mL (≈ 8.73 µM) | MBC (Enterococcus faecalis [2]): 3.13 µg/mL (≈ 8.73 µM) | MIC (Enterococcus faecium [3]): 3.13 µg/mL (≈ 8.73 µM) | MBC (Enterococcus faecium [4]; F935, 48 h): 3.13 µg/mL (≈ 8.73 µM) | MIC (Enterococcus faecalis [5]): 3.13 µg/mL (≈ 8.73 µM) | MBC (Enterococcus faecalis [6]; CKU-17, 48 h): 6.25 µg/mL (≈ 17.4 µM) | Activity (Escherichia coli): inactive | Activity (Pseudomonas aeruginosa): inactive | Ratio (Staphylococcus aureus [7]): <=2 | Ratio (Enterococcus faecalis [8]): <=2 | Ratio (Enterococcus faecium [9]): <=2 | CC50 (HepG2): 4 µg/mL (≈ 11.2 µM) | CC50 (HeLa): 5.4 µg/mL (≈ 15.1 µM) | CC50 (OVCAR-3): 2 µg/mL (≈ 5.58 µM) | MIC (Staphylococcus aureus [10]): 1.56 µg/mL (≈ 4.35 µM) | MBC (Staphylococcus aureus [11]): 1.56 µg/mL (≈ 4.35 µM) | MIC (Staphylococcus aureus [12]): 1.56 µg/mL (≈ 4.35 µM) | MBC (Staphylococcus aureus [13]): 3.13 µg/mL (≈ 8.73 µM)

O=C(N[C@H](CO)[C@H](O)c1ccc([N+](=O)[O-])cc1)C(Cl)Cl [CHLORAMPHENICOL]
MIC (Enterococcus faecalis [1]): 6.25 µg/mL (≈ 19.3 µM) | MBC (Enterococcus faecalis [2]): inactive | MIC (Enterococcus faecium [3]): 6.25 µg/mL (≈ 19.3 µM) | MBC (Enterococcus faecium [4]): inactive | MIC (Enterococcus faecalis [5]): 6.25 µg/mL (≈ 19.3 µM) | MBC (Enterococcus faecalis [6]): inactive

CN[C@H](CC(C)C)C(=O)N[C@H]1C(=O)N[C@@H](CC(N)=O)C(=O)N[C@H]2C(=O)N[C@H]3C(=O)N[C@H](C(=O)N[C@H](C(=O)O)c4cc(O)cc(O)c4-c4cc3ccc4O)[C@H](O)c3ccc(c(Cl)c3)Oc3cc2cc(c3O[C@@H]2O[C@H](CO)[C@@H](O)[C@H](O)[C@H]2O[C@H]2C[C@](C)(N)[C@H](O)[C@H](C)O2)Oc2ccc(cc2Cl)[C@H]1O [VANCOMYCIN]
MIC (Enterococcus faecalis [1]): 3.13 µg/mL (≈ 2.16 µM) | MBC (Enterococcus faecalis [2]): inactive | MIC (Enterococcus faecium [3]): > 100 µg/mL | MBC (Enterococcus faecium [4]): inactive | MIC (Enterococcus faecalis [5]): > 100 µg/mL | MBC (Enterococcus faecalis [6]): inactive | MIC (Staphylococcus aureus [10]): 1.56 µg/mL (≈ 1.08 µM) | MBC (Staphylococcus aureus [11]): 1.56 µg/mL (≈ 1.08 µM) | MIC (Staphylococcus aureus [12]): 1.56 µg/mL (≈ 1.08 µM) | MBC (Staphylococcus aureus [13]): 1.56 µg/mL (≈ 1.08 µM)

CC(C)=CC[C@H](OC(=O)/C=C/c1ccccc1)C1=CC(=O)c2c(O)ccc(O)c2C1=O [CINNAMOYL ALKANNIN]
MIC (Enterococcus faecalis [1]): 100 µg/mL (≈ 239 µM) | MBC (Enterococcus faecalis [2]): > 100 µg/mL | MIC (Enterococcus faecium [3]): 25 µg/mL (≈ 59.7 µM) | MBC (Enterococcus faecium [4]; F935, 48 h): 100 µg/mL (≈ 239 µM) | MIC (Enterococcus faecalis [5]): 25 µg/mL (≈ 59.7 µM) | MBC (Enterococcus faecalis [6]; CKU-17, 48 h): 100 µg/mL (≈ 239 µM) | Activity (Escherichia coli): inactive | Activity (Pseudomonas aeruginosa): inactive | CC50 (HepG2): 3.8 µg/mL (≈ 9.08 µM) | CC50 (HeLa): 3.6 µg/mL (≈ 8.6 µM) | CC50 (OVCAR-3): 2.4 µg/mL (≈ 5.74 µM) | MIC (Staphylococcus aureus [10]): 50 µg/mL (≈ 119 µM) | MBC (Staphylococcus aureus [11]): 100 µg/mL (≈ 239 µM) | MIC (Staphylococcus aureus [12]): 50 µg/mL (≈ 119 µM) | MBC (Staphylococcus aureus [13]): > 100 µg/mL
